Key:
Format in all cases: functional
[1] = system: NCI-H522; test: Growth inhibition of human NCI-H522 cells after 48 hrs by sulforhodamine B assay; conditions: NCI-H522, 48 h
Method in brief: (§1)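 Five-dose concentration series run across a panel of 60 human tumour cell lines. GI50 is taken as the drug concentration giving a 50% reduction in net protein increase relative to untreated control cells.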

[2] = Growth inhibition of human OVCAR3 cells at 10 uM after 48 hrs by sulforhodamine B assay; conditions: OVCAR-3, 48 h, values are per cent of control
[3] = Growth inhibition of human LOXIMVI cells at 10 uM after 48 hrs by sulforhodamine B assay; conditions: LOX IMVI, values are per cent of control
[4] = Growth inhibition of human PC3 cells after 48 hrs by sulforhodamine B assay; conditions: PC-3, 48 h; method in brief: as §1
[5] = Growth inhibition of human HOP92 cells at 10 uM after 48 hrs by sulforhodamine B assay; conditions: HOP-92, 48 h, values are per cent of control
[6] = system: KM12; test: Growth inhibition of human KM12 cells at 10 uM after 48 hrs by sulforhodamine B assay; conditions: KM12, 48 h, values are per cent of control
[7] = Growth inhibition of human MOLT4 cells after 48 hrs by sulforhodamine B assay; conditions: MOLT-4, 48 h; method in brief: as §1
[8] = system: A549; test: Growth inhibition of human A549/ATCC cells at 10 uM after 48 hrs by sulforhodamine B assay; conditions: A549, 48 h, values are per cent of control
[9] = system: SK-MEL-2; test: Growth inhibition of human SK-MEL-2 cells after 48 hrs by sulforhodamine B assay; conditions: SK-MEL-2, 48 h; method in brief: as §1
[10] = Growth inhibition of human RPMI8226 cells at 10 uM after 48 hrs by sulforhodamine B assay; conditions: RPMI-8226, 48 h, values are per cent of control
[11] = system: HT-29; test: Growth inhibition of human HT-29 cells at 10 uM after 48 hrs by sulforhodamine B assay; conditions: HT-29, 48 h, values are per cent of control
[12] = system: 786-0; test: Growth inhibition of human 786-0 cells after 48 hrs by sulforhodamine B assay; conditions: 786-0, 48 h
Method in brief: (§2)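 Five-dose testing against a 60-line human tumor cell panel. GI50 is the drug concentration giving a 50% reduction in net protein increase relative to untreated control cells.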

[13] = system: A549; test: Growth inhibition of human A549/ATCC cells after 48 hrs by sulforhodamine B assay; conditions: A549, 48 h; method in brief: as §2
[14] = system: MDA-MB-231; test: Growth inhibition of human MDA-MB-231 cells after 48 hrs by sulforhodamine B assay; conditions: MDA-MB-231, 48 h; method in brief: as §2
[15] = system: ACHN; test: Growth inhibition of human ACHN cells after 48 hrs by sulforhodamine B assay; method in brief: as §2
[16] = Growth inhibition of human PC3 cells at 10 uM after 48 hrs by sulforhodamine B assay; conditions: PC-3, 48 h, values are per cent of control
[17] = system: KM12; test: Growth inhibition of human KM12 cells after 48 hrs by sulforhodamine B assay; conditions: KM12, 48 h; method in brief: as §2
[18] = Growth inhibition of human HOP62 cells after 48 hrs by sulforhodamine B assay; conditions: HOP-62, 48 h; method in brief: as §2
[19] = system: MDA-MB-435; test: Growth inhibition of human MDA-MB-435 cells after 48 hrs by sulforhodamine B assay; conditions: MDA-MB-435, 48 h; method in brief: as §2
[20] = Growth inhibition of human UO31 cells at 10 uM after 48 hrs by sulforhodamine B assay; conditions: UO-31, 48 h, values are per cent of control
[21] = Growth inhibition of human HCC2998 cells after 48 hrs by sulforhodamine B assay; conditions: HCC 2998, 48 h; method in brief: as §2
[22] = Growth inhibition of human UACC257 cells at 10 uM after 48 hrs by sulforhodamine B assay; conditions: UACC-257, 48 h, values are per cent of control
[23] = system: MCF7; test: Growth inhibition of human MCF7 cells at 10 uM after 48 hrs by sulforhodamine B assay; conditions: MCF7, 48 h, values are per cent of control
[24] = Growth inhibition of human OVCAR8 cells at 10 uM after 48 hrs by sulforhodamine B assay; conditions: OVCAR-8, 48 h, values are per cent of control
[25] = Growth inhibition of human SNB19 cells after 48 hrs by sulforhodamine B assay; conditions: SNB-19, 48 h; method in brief: as §1
[26] = system: MDA-MB-231; test: Growth inhibition of human MDA-MB-231 cells at 10 uM after 48 hrs by sulforhodamine B assay; conditions: MDA-MB-231, 48 h, values are per cent of control
[27] = system: CCRF-CEM; test: Growth inhibition of human CCRF-CEM cells at 10 uM after 48 hrs by sulforhodamine B assay; conditions: values are per cent of control
[28] = Growth inhibition of human OVCAR3 cells after 48 hrs by sulforhodamine B assay; conditions: OVCAR-3, 48 h; method in brief: as §1
[29] = system: Malme-3M; test: Growth inhibition of human MALME-3M cells at 10 uM after 48 hrs by sulforhodamine B assay; conditions: values are per cent of control
[30] = Growth inhibition of human BT549 cells at 10 uM after 48 hrs by sulforhodamine B assay; conditions: BT-549, 48 h, values are per cent of control
[31] = Growth inhibition of human UACC62 cells after 48 hrs by sulforhodamine B assay; conditions: UACC-62, 48 h
Method in brief: (§3)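 Five-dose testing across the 60-line human tumour cell panel. GI50 is the drug concentration that gives a 50% reduction in net protein increase relative to control cells.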

[32] = system: SK-MEL-5; test: Growth inhibition of human SK-MEL-5 cells at 10 uM after 48 hrs by sulforhodamine B assay; conditions: SK-MEL-5, 48 h, values are per cent of control
[33] = system: CCRF-CEM; test: Growth inhibition of human CCRF-CEM cells after 48 hrs by sulforhodamine B assay; method in brief: as §2
[34] = Growth inhibition of human SF295 cells after 48 hrs by sulforhodamine B assay; conditions: SF-295, 48 h; method in brief: as §1
[35] = system: MDA-MB-468; test: Growth inhibition of human MDA-MB-468 cells after 48 hrs by sulforhodamine B assay; conditions: MDA-MB-468, 48 h; method in brief: as §2
[36] = Growth inhibition of human SW620 cells after 48 hrs by sulforhodamine B assay; conditions: SW-620, 48 h; method in brief: as §1
[37] = system: SR; test: Growth inhibition of human SR cells after 48 hrs by sulforhodamine B assay; method in brief: as §1
[38] = Growth inhibition of human UO31 cells after 48 hrs by sulforhodamine B assay; conditions: UO-31, 48 h; method in brief: as §3
[39] = Growth inhibition of human MOLT4 cells at 10 uM after 48 hrs by sulforhodamine B assay; conditions: MOLT-4, 48 h, values are per cent of control
[40] = Growth inhibition of human HL-60(TB) cells at 10 uM after 48 hrs by sulforhodamine B assay; conditions: HL-60, 48 h, values are per cent of control
[41] = Growth inhibition of human OVCAR4 cells after 48 hrs by sulforhodamine B assay; conditions: OVCAR-4, 48 h; method in brief: as §1
[42] = Growth inhibition of human SNB75 cells after 48 hrs by sulforhodamine B assay; conditions: SNB-75, 48 h; method in brief: as §1

| Structure (SMILES) | GI50 [1] | growth, % of control at 10 µM [3] | GI50 [4] | growth, % of control at 10 µM [6] | GI50 [7] | growth, % of control at 10 µM [8] | growth, % of control at 10 µM [10] | growth, % of control at 10 µM [11] | GI50 [12] | GI50 [13] | GI50 [14] | GI50 [15] | growth, % of control at 10 µM [16] | GI50 [17] | GI50 [18] | GI50 [19] | growth, % of control at 10 µM [20] | GI50 [21] | growth, % of control at 10 µM [22] | growth, % of control at 10 µM [24] | other results |
| --- | --- | --- | --- | --- | --- | --- | --- | --- | --- | --- | --- | --- | --- | --- | --- | --- | --- | --- | --- | --- | --- |
| COc1ccc(/C=C(\C#N)c2ccc3c(c2)OCO3)cc1 | 40 nM | 33.3% | 320 nM | 30% | 450 nM | 32.3% | 18.9% | 6% | 18900 nM | 270 nM | 2110 nM | 520 nM | 21.2% | 70 nM | 300 nM | 30 nM | 28% | 5260 nM | 23% | 26.7% | growth, % of control at 10 µM [2]: 4.9%; growth, % of control at 10 µM [5]: 40.4%; GI50 [9]: 210 nM; growth, % of control at 10 µM [23]: 20.7%; GI50 [25]: 750 nM; growth, % of control at 10 µM [26]: 49.6%; growth, % of control at 10 µM [27]: 21.6%; GI50 [28]: 270 nM; growth, % of control at 10 µM [29]: 24.3%; growth, % of control at 10 µM [30]: 30.3%; GI50 [31]: 590 nM; growth, % of control at 10 µM [32]: 16.4%; GI50 [33]: 250 nM; GI50 [34]: 200 nM; GI50 [35]: 280 nM; GI50 [36]: 120 nM; GI50 [37]: 50 nM; GI50 [38]: 580 nM; growth, % of control at 10 µM [39]: 19.5%; growth, % of control at 10 µM [40]: 0.1% |
| COc1cc(/C(C#N)=C/c2ccc3c(c2)OCCO3)cc(OC)c1OC | 50 nM | 24.7% | 60 nM | 2% | 620 nM | 21.1% | 39.2% | 0.4% | 40 nM | 60 nM | 170 nM | 80 nM | 26.5% | 50 nM | 50 nM | 20 nM | 23.9% | 140 nM | 76% | 10.4% | growth, % of control at 10 µM [5]: -1.7%; GI50 [41]: 260 nM; growth, % of control at 10 µM [23]: 14.6%; GI50 [25]: 190 nM; growth, % of control at 10 µM [26]: 13.7%; growth, % of control at 10 µM [27]: 0.4%; GI50 [28]: 40 nM; growth, % of control at 10 µM [29]: 64.3%; growth, % of control at 10 µM [30]: -17.2%; GI50 [31]: 30 nM; growth, % of control at 10 µM [32]: -38%; GI50 [33]: 210 nM; GI50 [34]: 20 nM; GI50 [35]: 30 nM; GI50 [36]: 40 nM; GI50 [37]: 60 nM; GI50 [42]: 30 nM; growth, % of control at 10 µM [39]: -14.3%; growth, % of control at 10 µM [40]: -46.3% |
| COc1ccc(/C=C(\C#N)c2ccc3c(c2)OCO3)c(OC)c1 | 2580 nM | 41% | 3030 nM | 28.1% | 2810 nM | 36.4% | 58.1% | 10% | 4930 nM | 2650 nM | 3360 nM | 4920 nM | 47% | 2250 nM | 3300 nM | 300 nM | 46.7% | 11900 nM | 44.7% | 63.1% | growth, % of control at 10 µM [2]: 15.3%; GI50 [41]: 1650 nM; GI50 [9]: 720 nM; GI50 [25]: 6950 nM; growth, % of control at 10 µM [26]: 48.9%; growth, % of control at 10 µM [27]: 27%; GI50 [28]: 3100 nM; growth, % of control at 10 µM [29]: 49.3%; growth, % of control at 10 µM [30]: 35.3%; GI50 [31]: 2320 nM; growth, % of control at 10 µM [32]: 31.7%; GI50 [33]: 1560 nM; GI50 [34]: 1750 nM; GI50 [35]: 690 nM; GI50 [36]: 1230 nM; GI50 [37]: 530 nM; GI50 [38]: 6660 nM; growth, % of control at 10 µM [39]: 22.7%; growth, % of control at 10 µM [40]: 7.1% |

Source: ChEMBL document CHEMBL3792365, “Dioxol and dihydrodioxin analogs of 2- and 3-phenylacetonitriles as potent anti-cancer agents with nanomolar activity against a variety of human cancer cells” (2016)
